Assay results collected from several papers.
Lines come from different studies, so protocols differ.
Effect on: enzyme activity
Mode: inhibitor
IGF1R: Insulin-like growth factor 1 receptor (IGF1R, Homo sapiens, UniProt P08069)
IGF1R phosphorylated: Insulin-like growth factor 1 receptor, phosphorylated (IGF1R, Homo sapiens, UniProt P08069)

Oc1cccc(-c2nc(N3CCOCC3)c3oc4ncccc4c3n2)c1 — remaining activity (IGF1R; 10 µM): 54%
CC(C)(C)C(=O)c1sc(NC2CCCCC2)nc1N — remaining activity (IGF1R; 10 µM): 118%
COc1cc(Cl)c(C(=O)N[C@@H](CN[C@H]2CC[C@@H](N)CC2)Cc2ccc(C#N)cc2)cc1-c1ccc(CN[C@H](C)c2ccc(C)cc2)o1 — remaining activity (IGF1R phosphorylated; 1 µM): 117%
CC(C)(C)c1nc(-c2cccc(NS(=O)(=O)c3c(F)cccc3F)c2F)c(-c2ccnc(N)n2)s1 — remaining activity (IGF1R; radiometric; 1 µM): 81%
CCN(CC)CCNC(=O)c1c(C)[nH]c(/C=C2\C(=O)Nc3ccc(F)cc32)c1C — remaining activity (IGF1R; 1 µM): 67%
Nc1nc(NC2CCCCC2)sc1C(=O)c1ccccc1 — remaining activity (IGF1R; 10 µM): 80%
O=C(Nc1cnn(-c2csc(C(=O)NC3COC3)c2)c1)Nc1ccccc1Cl — remaining activity (IGF1R; 5 µM): 95.8%
Cc1[nH]c(/C=C2\C(=O)Nc3ccc(F)cc32)c(C)c1C(=O)N[C@H]1CCN(C(=O)N(C)C)C1 — remaining activity (IGF1R; 1 µM): 106%
Cc1cnc(NC2CCOCC2)nc1-n1cnc(C(=O)NC(CN)c2cc(F)cc(Cl)c2)c1 (stereo not shown) — remaining activity (IGF1R phosphorylated; radiometric; 1 µM): 108%
Cc1sc(C(=O)NC2COC2)cc1-n1cc(NC(=O)Nc2c(F)cccc2Cl)cn1 — remaining activity (IGF1R; 10 µM): 102%
CCN(CC)c1ccc(C2=NNC(=O)CC2C)cc1[N+](=O)[O-] (stereo not shown) — remaining activity (IGF1R phosphorylated; 10 µM): 102%
CCCOc1ccc(OC)c(F)c1C(=O)c1ccc(C(=O)N[C@@H]2CNC[C@H]2NC(=O)c2ccc3[nH]ncc3c2)cc1 — remaining activity (IGF1R; 10 µM): 90%
COc1cc(Nc2cnc(C#N)c(O[C@H](C)CN(C)C)n2)ncc1-c1cnn(C)c1 — remaining activity (IGF1R; radiometric; 10 µM): 73%
